Columns and labels:
[1] = molecular target: T1, Dual specificity protein kinase TTK (Homo sapiens, UniProt P33981); experiment: Inhibition of Kinase Tracer 236 binding to recombinant human full-length GST-tagged TTk expressed in baculovirus expression system measured after 1 hr by LanthaScreen Eu--kinase binding assay
T1 sequence (P33981 whole entry): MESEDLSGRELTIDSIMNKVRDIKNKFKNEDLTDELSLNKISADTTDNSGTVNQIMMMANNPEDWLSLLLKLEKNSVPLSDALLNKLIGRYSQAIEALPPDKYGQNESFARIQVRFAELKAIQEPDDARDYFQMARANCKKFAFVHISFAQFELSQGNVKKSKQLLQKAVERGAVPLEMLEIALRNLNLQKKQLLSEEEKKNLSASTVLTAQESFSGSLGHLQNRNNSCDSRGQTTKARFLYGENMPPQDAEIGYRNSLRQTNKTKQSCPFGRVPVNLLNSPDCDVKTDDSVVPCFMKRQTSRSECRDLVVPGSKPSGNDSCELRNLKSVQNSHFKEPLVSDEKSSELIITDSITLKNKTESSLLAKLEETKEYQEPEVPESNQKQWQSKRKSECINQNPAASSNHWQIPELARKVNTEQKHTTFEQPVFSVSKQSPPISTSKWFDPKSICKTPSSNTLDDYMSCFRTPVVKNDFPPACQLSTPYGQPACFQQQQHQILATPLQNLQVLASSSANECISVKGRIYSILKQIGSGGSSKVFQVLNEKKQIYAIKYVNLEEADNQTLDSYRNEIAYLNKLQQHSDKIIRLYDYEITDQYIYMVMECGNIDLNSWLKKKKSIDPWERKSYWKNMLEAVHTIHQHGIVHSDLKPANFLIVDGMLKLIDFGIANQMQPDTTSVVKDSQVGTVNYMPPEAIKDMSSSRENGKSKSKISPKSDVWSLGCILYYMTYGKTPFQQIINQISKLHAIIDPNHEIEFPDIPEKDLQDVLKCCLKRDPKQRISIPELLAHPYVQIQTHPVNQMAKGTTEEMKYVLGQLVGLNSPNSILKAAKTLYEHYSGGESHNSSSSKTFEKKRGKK

[2] = tested on: CAL-51; experiment: Antiproliferative activity against human CAL51 cells assessed as reduction in cell viability after 3 days by CellTiter-Glo reagent-based luminescent assay; type: functional; details: CAL-51, 72 h
[3] = AUC in rat at 10 mg/kg, po; type: ADME, organism-based; details: in vivo
How it was run: (§1)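 Rat oral PK at 10 mg/kg. Compound is given as a solution in CMCT (0.5% CMC/0.25% tween-80) or formulated in 5% TPGS, 10% captisol, 50 mM citrate buffer. Cmax and AUC are recorded.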

[4] = molecular target: T1, Dual specificity protein kinase TTK; experiment: Inhibition of TTK autophosphorylation in human CAL51 cells by radioimmuno-precipitation assay; type: cell-based
[5] = Cmax in CB17 SCID mouse at 30 mg/kg, po; type: ADME, organism-based; design: dose 30 mg/kg, route oral; details: in vivo
How it was run: (§2)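 Oral PK in SCID mice at 30 mg/kg. Compound is formulated either in CMCT (0.5% CMC/0.25% tween-80) or in 5% TPGS, 10% captisol, 50 mM citrate buffer, depending on compound. Cmax and AUC are measured.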

[6] = Cmax in rat at 10 mg/kg, po; type: ADME, organism-based; design: dose 10 mg/kg, route oral; details: in vivo; how it was run: as §1
[7] = AUC in CB17 SCID mouse at 30 mg/kg, po; type: ADME, organism-based; details: in vivo; how it was run: as §2
[8] = Metabolic stability in human liver S9 fraction assessed as parent compound remaining after 60 mins; type: ADME, subcellular; details: read-out: Stability
[9] = tested on: CAL-51; experiment: Antitumor activity against human CAL51 cells xenografted in CB17 SCID mouse assessed as tumor growth inhibition at 5 mg/kg, iv q4d and measured twice per week up to 31 days by caliper method relative to control; type: functional; details: CAL-51, iv, 744 h, read-out: TGI
[10] = Toxicity in CB17 SCID mouse xenografted with human CAL51 cells assessed as body weight loss at 5 mg/kg, iv q4d and measured up to 31 days relative to control; type: organism-based; details: in vivo, 744 h
[11] = Oral bioavailability in rat at 5 mg/kg; details: in vivo

Row | IC50 [1] [µM] | AUC [3] [µM·h] | SMILES | IC50 [2] [µM] | other results
1 | 0.0013 |  | COc1cc(C(=O)N(C)C)ccc1Nc1nc(OC2CCCC2)c2cc[nH]c2n1 | 0.497 | 
2 |  | 11 | COc1cc(N2CCC(C)(O)CC2)ccc1Nc1nc(O[C@H]2CCOC(C)(C)C2)c2cc[nH]c2n1 | 0.071 | 
3 | 0.0025 | 24 | COc1cc(N2CCN(C3COC3)CC2)ccc1Nc1nc(O[C@H]2CCOC(C)(C)C2)c2cc[nH]c2n1 | 0.084 | IC50 [4]: 0.044 µM; Cmax [5]: 11.8 µM; Cmax [6]: 4.43 µM; AUC [7]: 35.3 µM·h; remaining at 1 h [8]: 85%
4 | 0.0032 |  | COc1cc(C(=O)N(C)C)ccc1Nc1nc(OC(C)C)c2cc[nH]c2n1 | 1.27 | 
5 | 0.0013 | 9.5 to 9.52 | COc1cc(N2CCN(C(=O)CO)CC2)ccc1Nc1nc(O[C@H]2CCOC(C)(C)C2)c2cc[nH]c2n1 | 0.037 | IC50 [4]: 0.016 µM; Cmax [5]: 9.86 µM; Cmax [6]: 2.53 µM; AUC [7]: 17.6 µM·h; remaining at 1 h [8]: 79%
6 | 0.001 | 30 | COc1cc(C(=O)N(C)C)ccc1Nc1nc(O[C@H]2CCOC(C)(C)C2)c2cc[nH]c2n1 | 0.131 | 
7 |  | 16.1 | CN(C)C(=O)c1ccc(Nc2nc(O[C@H]3CC[C@@](C)(O)CC3)c3cc[nH]c3n2)c(OCC(F)(F)F)c1 | 0.015 | 
8 |  | 30 | C[C@@H](Oc1cc(C(=O)N(C)C)ccc1Nc1nc(O[C@H]2CC[C@@](C)(O)CC2)c2cc[nH]c2n1)C(F)(F)F | 0.024 | 
9 | 0.0006 |  | COc1cc(C(=O)N(C)C)ccc1Nc1nc(O[C@H]2CC[C@](C)(O)CC2)c2cc[nH]c2n1 | 0.069 | 
10 |  | 14.7 | COc1cc(N2CCOCC2)ccc1Nc1nc(O[C@H]2CCOC(C)(C)C2)c2cc[nH]c2n1 | 0.053 | 
11 |  |  | CC(=O)O[C@@]12CO[C@@H]1C[C@H](O)[C@@]1(C)C(=O)[C@H](O)C3=C(C)[C@@H](OC(=O)[C@H](O)[C@@H](NC(=O)OC(C)(C)C)c4ccccc4)C[C@@](O)([C@@H](OC(=O)c4ccccc4)[C@H]21)C3(C)C [DOCETAXEL ANHYDROUS] |  | inhibition in vivo at 5 mg/kg [9]: 61%; Activity [10]: 20%
12 | 0.0007 | 21.8 | COc1cc(C(=O)N(C)C)ccc1Nc1nc(O[C@H]2CC[C@@](C)(O)CC2)c2cc[nH]c2n1 | 0.044 | 
13 |  |  | COc1cc(C(=O)N2CCOCC2)ccc1Nc1nc(O[C@H]2CCOC(C)(C)C2)c2cc[nH]c2n1 | 0.406 | 
14 |  |  | CCOc1cc(C(=O)N(C)C)ccc1Nc1nc(O[C@H]2CC[C@@](C)(O)CC2)c2cc[nH]c2n1 | 0.026 | 
15 |  |  | CNC(=O)c1ccc(Nc2nc(OC3CCCC3)c3c(-c4ccc5nc(C)oc5c4)c[nH]c3n2)c(OC)c1 |  | bioavailability [11]: 0.9%
16 | 0.0072 |  | COc1cc(C(=O)N(C)C)ccc1Nc1nc(OC2COC2)c2cc[nH]c2n1 | 1.96 | 
17 | 0.001 |  | COc1cc(C(=O)N(C)C)ccc1Nc1nc(OC2CCOCC2)c2cc[nH]c2n1 | 0.198 | 
18 | 0.0013 |  | COc1cc(C(=O)N(C)C)ccc1Nc1nc(OC2CCCCC2)c2cc[nH]c2n1 | 0.19 | 

— ChEMBL document CHEMBL4346709, “Design and Optimization Leading to an Orally Active TTK Protein Kinase Inhibitor with Robust Single Agent Efficacy” (J Med Chem, 2019)
